# Source: ChEMBL document CHEMBL1123102, “Synthesis and anthelmintic activity of 5(6)-(benzimidazol-2-ylcarbamoyl) and (4-substituted piperazin-1-yl)benzimidazoles” (1985)
# What was measured:
# Rattus norvegicus [1] = test: Antitapeworm activity evaluated as(percent animal freed of worms) against Hymenolepis nana in rat (dose 250 mg/kg X 3)administered orally; type: functional; conditions: route oral
# Method in brief: (§1)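 Newly weaned male albino rats (Freiburg strain, 25–30 g) were infected orally with 200 viable H. nana ova. Those passing eggs on day 17 were treated orally, 3–5 per group, three daily doses after a 5–6 h fast. Rats were fasted again on day 3 of treatment and sacrificed. Worms with scolices and worm-free animals were scored.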
# Rattus norvegicus [2] = test: Antifilarial activity evaluated as (percent reduction of microfilariae) against Litomosoides carinii in Coton rat, at a dose (30 mg/kg X 5) administered intraperitoneally; type: functional
# Method in brief: (§2)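 Cotton rats (Sigmodon hispidus) infected with L. carinii by vector mite (Liponyssus bacoti) transmission. Animals with ≥250 microfilariae per 5 µL blood after prepatency were used, 3–4 per experiment. Drug was given i.p. in water or Tween 80 suspension daily for 5 days. Blood smears were read weekly up to 6 weeks. Adult worms were examined at sacrifice on day 42.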
# Rattus norvegicus [3] = test: Antifilarial activity evaluated as (percent death of adult worms on day 42) against Litomosoides carinii in Coton rat, at a dose (30 mg/kg X 5) administered intraperitoneally; type: functional
# Method in brief: (§3)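 Cotton rats (Sigmodon hispidus) were infected with L. carinii through the vector Liponyssus bacoti. At the end of the prepatent period, animals with at least 250 microfilariae per blood sample were selected, 3–4 per experiment. Drug in water or Tween 80 suspension was given ip daily for 5 days. Blood smears were taken weekly up to 6 weeks. On day 42, animals were killed and the condition of adult male and female worms assessed.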
# Rattus norvegicus [4] = test: Antitapeworm activity evaluated as reduction of worms with scolices against Hymenolepis nana in rat ( dose 250 mg/kg X 3) administered orally; type: functional; conditions: route oral; method in brief: as §1
# Rattus norvegicus [5] = test: Antifilarial activity evaluated as (persistance of microfilaricidal effect) against Litomosoides carinii in Coton rat, at a dose (30 mg/kg X 5) administered intraperitoneally; type: functional; method in brief: as §2
# Rattus norvegicus [6] = test: Antitapeworm activity evaluated as reduction of worms with scolices against Hymenolepis nana in rat ( dose 250 mg/kg X3 )administered orally; type: functional; conditions: route oral; method in brief: as §1
# Rattus norvegicus [7] = test: Antifilarial activity evaluated as (persistance of microfilaricidal effect)against Litomosoides carinii in Cotton rat, at a dose (30 mg/kg X 5) administered intraperitoneally; type: functional; method in brief: as §2
# Rattus norvegicus [8] = test: Antifilarial activity evaluated as (percent death of adult worms on day 42) against Litomosoides carinii in Cotton rat, at a dose (30 mg/kg X 5) administered intraperitoneally; type: functional; method in brief: as §3
# Rattus norvegicus [9] = test: Antifilarial activity evaluated as (percent reduction of microfilariae) against Litomosoides carinii in Coton rat, at a dose (6 mg/kg X 5) administered intraperitoneally; type: functional; method in brief: as §2
# Rattus norvegicus [10] = test: Antifilarial activity evaluated as (percent death of adult worms on a day 42) against Litomosoides carinii in Coton rat, at a dose (6 mg/kg X 5) administered intraperitoneally; Nil; type: functional, organism-based; method in brief: as §3
# Rattus norvegicus [11] = test: Antifilarial activity evaluated as (persistance of microfilaricidal effect)against Litomosoides carinii in Coton rat, at a dose (6 mg/kg X 5)administered intraperitoneally; type: functional; method in brief: as §2
# Rattus norvegicus [12] = test: Antitapeworm activity evaluated as reduction of worms with scolices against Hymenolepis nana in rat ( dose 400 mg/kg X 3) administered orally; type: functional; conditions: route oral; method in brief: as §1
# Rattus norvegicus [13] = test: Antitapeworm activity evaluated as(percent animal freed of worms) against Hymenolepis nana in rat (dose 400 mg/kg X 3)administered orally; type: functional; conditions: route oral; method in brief: as §1
# Rattus norvegicus [14] = test: Antitapeworm activity evaluated as reduction of worms with scolices against Hymenolepis nana in rat (dose 50 mg/kg X 3)administered orally; type: functional; conditions: route oral; method in brief: as §1
# Rattus norvegicus [15] = test: Antitapeworm activity evaluated as(percent animal freed of worms) against Hymenolepis nana in rat ( dose 250 mg/kg X 3)administered orally; type: functional; conditions: route oral; method in brief: as §1
# Rattus norvegicus [16] = test: Antitapeworm activity evaluated as (percent animal freed of worms) against Hymenolepis nana in rat (dose 100 mg/kg X 3)administered orally; type: functional; conditions: route oral; method in brief: as §1
# Rattus norvegicus [17] = test: Antitapeworm activity evaluated as(percent animal freed of worms) against Hymenolepis nana in rat (dose 50 mg/kg X 3)administered orally; type: functional; conditions: route oral; method in brief: as §1
# Rattus norvegicus [18] = test: Antitapeworm activity evaluated as reduction of worms with scolices against Hymenolepis nana in rat (dose 100 mg/kg X 3)administered orally; type: functional; conditions: route oral; method in brief: as §1
# Rattus norvegicus [19] = test: Antitapeworm activity evaluated as reduction of worms with scolices against Hymenolepis nana in rat (dose 250 mg/kg X 3) administered orally; type: functional; conditions: route oral; method in brief: as §1
smiles,measurement,setting,value
CCN(CC)C(=O)N1CCN(c2ccc3[nH]c(NC(=O)OC)nc3c2)CC1,Reduction,Rattus norvegicus [1],100%
same,Removal,Rattus norvegicus [2],>95%
same,Death,Rattus norvegicus [3],100%
same,Reduction,Rattus norvegicus [4],100%
same,Activity,Rattus norvegicus [5],42
COC(=O)Nc1nc2cc(N3CCN(C(=O)c4ccco4)CC3)ccc2[nH]1,Reduction,Rattus norvegicus [6],100%
same,Reduction,Rattus norvegicus [1],100%
same,Removal,Rattus norvegicus [2],>90%
same,Activity,Rattus norvegicus [7],42
same,Death,Rattus norvegicus [8],90%
CCN(CC)C(=O)N1CCN(C)CC1 [DIETHYLCARBAMAZINE],Removal,Rattus norvegicus [9],>95%
same,Death,Rattus norvegicus [10],Nil
same,Activity,Rattus norvegicus [11],7
COC(=O)Nc1nc2cc(C(=O)c3ccccc3)ccc2[nH]1 [MEBENDAZOLE],Reduction,Rattus norvegicus [12],0%
same,Reduction,Rattus norvegicus [13],0%
COC(=O)Nc1nc2cc(N3CCN(C(=O)c4ccccc4)CC3)ccc2[nH]1,Reduction,Rattus norvegicus [14],100%
same,Reduction,Rattus norvegicus [15],100%
same,Reduction,Rattus norvegicus [16],100%
same,Reduction,Rattus norvegicus [17],85%
same,Reduction,Rattus norvegicus [18],100%
same,Reduction,Rattus norvegicus [19],100%
